Assay results published in ChEMBL document CHEMBL1150387, “Development and experimental validation of a docking strategy for the generation of kinase-targeted libraries” (J Med Chem, 2008).

Key:
[1] = target: Ribosomal protein S6 kinase alpha-3 (Homo sapiens) (UniProt P51812); test: Inhibition of RSK2 at 10 uM by HTRF assay relative to control
How it was run: (§1)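 HTRF kinase assay, one panel of kinases. Inhibitor stock 50 µM in 100% DMSO; tested at 10 µM. ATP and substrate at final levels near Km. Final buffer: 50 mM Hepes/NaOH pH 7.4, 40 µM Na3VO4, 0.005% Tween-20, 1 mM DTT, MnCl2 or MgCl2 at kinase-dependent levels. Started by adding ATP/substrate. Reaction run at room temperature, time varied by kinase. Detection mix in 50 mM Hepes pH 7.4, 0.1% BSA, 150 mM KF, incubated ≥1 h at room temperature. Activity expressed as % of uninhibited control; n=2.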

[2] = target: Mitogen-activated protein kinase 1 (Homo sapiens) (UniProt P28482); test: Inhibition of ERK2 at 10 uM by HTRF assay relative to control; how it was run: as §1
[3] = target: High affinity nerve growth factor receptor (Homo sapiens) (UniProt P04629); test: Inhibition of TrkA at 10 uM by HTRF assay relative to control; how it was run: as §1
[4] = target: Fibroblast growth factor receptor 1 (Homo sapiens) (UniProt P11362); test: Inhibition of FGFR1 at 10 uM by HTRF assay relative to control; how it was run: as §1
[5] = target: MAP kinase-activated protein kinase 2 (Homo sapiens) (UniProt P49137); test: Inhibition of MAPKAPK2 at 10 uM by HTRF assay relative to control; how it was run: as §1
[6] = target: Tyrosine-protein kinase Fes/Fps (Homo sapiens) (UniProt P07332); test: Inhibition of FES at 10 uM by HTRF assay relative to control; how it was run: as §1
[7] = target: Cyclin-dependent kinase 2 (Homo sapiens) (UniProt P24941); test: Inhibition of CDK2 at 10 uM by HTRF assay relative to control; how it was run: as §1
[8] = target: Receptor-type tyrosine-protein kinase FLT3 (Homo sapiens) (UniProt P36888); test: Inhibition of FLT3 at 10 uM by HTRF assay relative to control; how it was run: as §1
[9] = target: Protein kinase C gamma type (Homo sapiens) (UniProt P05129); test: Inhibition of PKCgamma at 10 uM by HTRF assay relative to control; how it was run: as §1
[10] = target: Vascular endothelial growth factor receptor 1 (Homo sapiens) (UniProt P17948); test: Inhibition of FLT1 at 10 uM by HTRF assay relative to control; how it was run: as §1
[11] = target: Ribosomal protein S6 kinase beta-1 (Homo sapiens) (UniProt P23443); test: Inhibition of p70S6K at 10 uM by HTRF assay relative to control; how it was run: as §1
[12] = target: T1, Calcium/calmodulin-dependent protein kinase type IV (Homo sapiens) (UniProt Q16566); test: Inhibition of CaMK4 at 10 uM by HTRF assay relative to control; how it was run: as §1
T1 sequence (whole entry): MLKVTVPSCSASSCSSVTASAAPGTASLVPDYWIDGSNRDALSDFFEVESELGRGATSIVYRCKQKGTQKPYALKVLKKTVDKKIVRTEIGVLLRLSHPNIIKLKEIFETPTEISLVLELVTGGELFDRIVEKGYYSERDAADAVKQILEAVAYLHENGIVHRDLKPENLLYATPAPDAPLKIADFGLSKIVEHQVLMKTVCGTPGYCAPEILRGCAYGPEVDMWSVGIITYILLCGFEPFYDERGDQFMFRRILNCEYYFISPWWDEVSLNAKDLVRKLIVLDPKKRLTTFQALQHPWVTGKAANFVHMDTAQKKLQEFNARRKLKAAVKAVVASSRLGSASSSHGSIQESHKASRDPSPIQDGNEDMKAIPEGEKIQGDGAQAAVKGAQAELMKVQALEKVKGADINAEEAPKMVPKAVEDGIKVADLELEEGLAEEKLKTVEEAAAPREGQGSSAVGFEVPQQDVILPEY

[13] = target: Protein kinase C alpha type (Homo sapiens) (UniProt P17252); test: Inhibition of PKCalpha at 10 uM by HTRF assay relative to control; how it was run: as §1
[14] = target: T2, Tyrosine-protein kinase JAK3 (Homo sapiens) (UniProt P52333); test: Inhibition of JAK3 at 10 uM by HTRF assay relative to control; how it was run: as §1
T2 sequence (whole entry): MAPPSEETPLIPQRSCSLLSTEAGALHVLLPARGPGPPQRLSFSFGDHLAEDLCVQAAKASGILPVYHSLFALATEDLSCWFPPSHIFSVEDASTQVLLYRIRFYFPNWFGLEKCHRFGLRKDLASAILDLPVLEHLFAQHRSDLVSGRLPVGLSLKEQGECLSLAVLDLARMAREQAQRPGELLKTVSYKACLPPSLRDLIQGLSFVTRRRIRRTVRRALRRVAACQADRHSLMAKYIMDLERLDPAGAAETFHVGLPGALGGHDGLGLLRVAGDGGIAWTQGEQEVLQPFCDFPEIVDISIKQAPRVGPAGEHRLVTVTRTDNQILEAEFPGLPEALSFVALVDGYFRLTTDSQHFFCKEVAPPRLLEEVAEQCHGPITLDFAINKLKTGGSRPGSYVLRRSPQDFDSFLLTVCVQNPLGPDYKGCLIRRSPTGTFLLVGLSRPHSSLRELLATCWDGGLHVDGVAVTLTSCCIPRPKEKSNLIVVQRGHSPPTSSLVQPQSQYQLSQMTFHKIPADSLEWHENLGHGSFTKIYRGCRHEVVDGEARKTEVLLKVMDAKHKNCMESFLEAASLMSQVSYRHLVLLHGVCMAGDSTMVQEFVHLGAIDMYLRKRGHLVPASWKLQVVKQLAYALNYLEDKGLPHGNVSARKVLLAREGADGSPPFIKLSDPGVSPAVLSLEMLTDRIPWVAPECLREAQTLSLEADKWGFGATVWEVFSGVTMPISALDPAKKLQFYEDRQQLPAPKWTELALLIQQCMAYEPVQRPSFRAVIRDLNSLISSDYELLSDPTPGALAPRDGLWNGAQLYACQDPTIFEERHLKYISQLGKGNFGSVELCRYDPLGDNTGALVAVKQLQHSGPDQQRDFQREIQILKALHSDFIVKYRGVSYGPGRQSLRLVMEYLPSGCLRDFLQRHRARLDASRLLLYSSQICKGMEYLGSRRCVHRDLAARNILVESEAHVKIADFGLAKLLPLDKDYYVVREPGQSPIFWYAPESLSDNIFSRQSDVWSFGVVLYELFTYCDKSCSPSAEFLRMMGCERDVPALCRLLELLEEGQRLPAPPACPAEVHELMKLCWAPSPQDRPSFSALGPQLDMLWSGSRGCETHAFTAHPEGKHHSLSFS

[15] = target: Serine/threonine-protein kinase Chk2 (Homo sapiens) (UniProt O96017); test: Inhibition of CHK2 at 10 uM by HTRF assay relative to control; how it was run: as §1
[16] = target: Mitogen-activated protein kinase 9 (Homo sapiens) (UniProt P45984); test: Inhibition of JNK2 at 10 uM by HTRF assay relative to control; how it was run: as §1
[17] = target: Calcium/calmodulin-dependent protein kinase type II subunit alpha (Homo sapiens) (UniProt Q9UQM7); test: Inhibition of CaMK2alpha at 10 uM by HTRF assay relative to control; how it was run: as §1
Sequence of Calcium/calmodulin-dependent protein kinase type II subunit alpha (Homo sapiens) (Q9UQM7 whole entry): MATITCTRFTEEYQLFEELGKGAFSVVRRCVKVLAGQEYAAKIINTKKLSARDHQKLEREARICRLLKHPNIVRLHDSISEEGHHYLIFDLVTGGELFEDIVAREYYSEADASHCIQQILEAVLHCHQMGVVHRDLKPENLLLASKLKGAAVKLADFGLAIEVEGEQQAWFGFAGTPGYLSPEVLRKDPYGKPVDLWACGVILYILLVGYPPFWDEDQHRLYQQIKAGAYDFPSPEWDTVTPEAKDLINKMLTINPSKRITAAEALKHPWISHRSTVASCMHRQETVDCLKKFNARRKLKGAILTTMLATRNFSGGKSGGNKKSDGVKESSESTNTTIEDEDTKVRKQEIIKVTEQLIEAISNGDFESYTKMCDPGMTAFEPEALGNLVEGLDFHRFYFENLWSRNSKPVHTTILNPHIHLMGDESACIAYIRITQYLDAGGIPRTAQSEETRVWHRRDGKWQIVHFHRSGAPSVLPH

Sequence of Mitogen-activated protein kinase 1 (Homo sapiens) (P28482 whole entry): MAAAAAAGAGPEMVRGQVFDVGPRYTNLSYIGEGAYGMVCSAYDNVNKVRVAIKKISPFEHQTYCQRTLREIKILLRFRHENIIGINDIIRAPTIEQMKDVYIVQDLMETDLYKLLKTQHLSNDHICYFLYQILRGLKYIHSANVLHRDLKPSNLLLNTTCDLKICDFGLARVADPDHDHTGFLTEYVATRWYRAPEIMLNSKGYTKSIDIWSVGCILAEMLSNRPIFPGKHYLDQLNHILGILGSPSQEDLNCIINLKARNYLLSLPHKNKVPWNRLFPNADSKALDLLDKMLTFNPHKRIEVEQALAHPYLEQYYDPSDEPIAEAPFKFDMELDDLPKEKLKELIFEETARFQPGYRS
Sequence of MAP kinase-activated protein kinase 2 (Homo sapiens) (P49137 whole entry, looked up): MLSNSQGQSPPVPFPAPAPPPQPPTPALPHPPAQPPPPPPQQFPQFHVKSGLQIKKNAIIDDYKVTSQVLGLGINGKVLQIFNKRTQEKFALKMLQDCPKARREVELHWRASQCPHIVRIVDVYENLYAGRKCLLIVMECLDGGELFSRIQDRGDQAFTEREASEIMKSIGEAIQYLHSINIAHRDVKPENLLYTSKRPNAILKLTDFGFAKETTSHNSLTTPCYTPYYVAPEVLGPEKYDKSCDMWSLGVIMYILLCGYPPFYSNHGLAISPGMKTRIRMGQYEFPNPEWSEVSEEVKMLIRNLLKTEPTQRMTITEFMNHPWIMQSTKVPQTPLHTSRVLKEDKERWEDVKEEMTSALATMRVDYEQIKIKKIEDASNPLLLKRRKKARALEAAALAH
Sequence of Ribosomal protein S6 kinase alpha-3 (Homo sapiens) (P51812 whole entry): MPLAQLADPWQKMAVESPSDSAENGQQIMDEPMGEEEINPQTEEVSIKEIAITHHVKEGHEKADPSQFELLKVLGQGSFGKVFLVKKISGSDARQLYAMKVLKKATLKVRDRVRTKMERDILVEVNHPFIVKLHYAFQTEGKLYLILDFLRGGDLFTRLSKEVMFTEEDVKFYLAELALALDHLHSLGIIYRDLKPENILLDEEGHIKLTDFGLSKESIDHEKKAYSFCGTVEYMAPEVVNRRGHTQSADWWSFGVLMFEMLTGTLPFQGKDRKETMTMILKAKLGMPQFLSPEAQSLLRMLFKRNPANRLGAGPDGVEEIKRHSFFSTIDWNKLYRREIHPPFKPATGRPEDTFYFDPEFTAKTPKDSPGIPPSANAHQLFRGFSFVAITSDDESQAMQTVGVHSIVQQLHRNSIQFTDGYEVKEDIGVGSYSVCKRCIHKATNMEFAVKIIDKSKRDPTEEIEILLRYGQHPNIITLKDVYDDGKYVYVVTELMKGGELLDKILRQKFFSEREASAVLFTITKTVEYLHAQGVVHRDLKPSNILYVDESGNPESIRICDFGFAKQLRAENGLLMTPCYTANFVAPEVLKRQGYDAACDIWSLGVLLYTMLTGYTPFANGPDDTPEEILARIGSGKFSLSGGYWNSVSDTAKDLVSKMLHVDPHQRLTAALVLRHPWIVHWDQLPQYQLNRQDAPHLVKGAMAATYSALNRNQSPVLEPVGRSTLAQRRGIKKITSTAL
Sequence of Receptor-type tyrosine-protein kinase FLT3 (Homo sapiens) (P36888 whole entry): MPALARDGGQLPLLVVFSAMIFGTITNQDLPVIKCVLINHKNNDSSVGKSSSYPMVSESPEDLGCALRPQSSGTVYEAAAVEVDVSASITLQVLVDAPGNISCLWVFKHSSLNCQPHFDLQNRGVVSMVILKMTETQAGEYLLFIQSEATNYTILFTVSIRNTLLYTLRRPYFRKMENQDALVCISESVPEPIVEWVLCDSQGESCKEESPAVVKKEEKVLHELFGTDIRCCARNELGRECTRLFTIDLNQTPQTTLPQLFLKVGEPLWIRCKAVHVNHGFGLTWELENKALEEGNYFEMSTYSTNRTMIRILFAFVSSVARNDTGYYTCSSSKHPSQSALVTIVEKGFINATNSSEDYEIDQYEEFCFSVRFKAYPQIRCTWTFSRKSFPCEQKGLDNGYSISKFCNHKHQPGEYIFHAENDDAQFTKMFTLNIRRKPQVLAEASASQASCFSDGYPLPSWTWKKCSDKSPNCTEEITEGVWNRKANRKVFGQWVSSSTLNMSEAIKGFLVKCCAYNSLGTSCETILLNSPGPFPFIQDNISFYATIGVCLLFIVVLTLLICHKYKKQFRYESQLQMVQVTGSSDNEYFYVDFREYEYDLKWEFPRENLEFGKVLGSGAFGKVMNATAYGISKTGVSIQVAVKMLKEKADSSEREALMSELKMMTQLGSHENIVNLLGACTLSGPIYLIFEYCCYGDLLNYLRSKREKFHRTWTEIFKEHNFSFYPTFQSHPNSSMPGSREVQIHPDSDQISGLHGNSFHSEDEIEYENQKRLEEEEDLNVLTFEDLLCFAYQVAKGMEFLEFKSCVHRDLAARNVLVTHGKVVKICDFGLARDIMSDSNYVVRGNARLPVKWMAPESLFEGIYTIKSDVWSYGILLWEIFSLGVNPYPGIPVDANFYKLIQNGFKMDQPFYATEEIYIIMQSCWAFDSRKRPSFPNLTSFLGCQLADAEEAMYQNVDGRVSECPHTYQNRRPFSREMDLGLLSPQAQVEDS
Sequence of Fibroblast growth factor receptor 1 (Homo sapiens) (P11362 22-822 limits assumed): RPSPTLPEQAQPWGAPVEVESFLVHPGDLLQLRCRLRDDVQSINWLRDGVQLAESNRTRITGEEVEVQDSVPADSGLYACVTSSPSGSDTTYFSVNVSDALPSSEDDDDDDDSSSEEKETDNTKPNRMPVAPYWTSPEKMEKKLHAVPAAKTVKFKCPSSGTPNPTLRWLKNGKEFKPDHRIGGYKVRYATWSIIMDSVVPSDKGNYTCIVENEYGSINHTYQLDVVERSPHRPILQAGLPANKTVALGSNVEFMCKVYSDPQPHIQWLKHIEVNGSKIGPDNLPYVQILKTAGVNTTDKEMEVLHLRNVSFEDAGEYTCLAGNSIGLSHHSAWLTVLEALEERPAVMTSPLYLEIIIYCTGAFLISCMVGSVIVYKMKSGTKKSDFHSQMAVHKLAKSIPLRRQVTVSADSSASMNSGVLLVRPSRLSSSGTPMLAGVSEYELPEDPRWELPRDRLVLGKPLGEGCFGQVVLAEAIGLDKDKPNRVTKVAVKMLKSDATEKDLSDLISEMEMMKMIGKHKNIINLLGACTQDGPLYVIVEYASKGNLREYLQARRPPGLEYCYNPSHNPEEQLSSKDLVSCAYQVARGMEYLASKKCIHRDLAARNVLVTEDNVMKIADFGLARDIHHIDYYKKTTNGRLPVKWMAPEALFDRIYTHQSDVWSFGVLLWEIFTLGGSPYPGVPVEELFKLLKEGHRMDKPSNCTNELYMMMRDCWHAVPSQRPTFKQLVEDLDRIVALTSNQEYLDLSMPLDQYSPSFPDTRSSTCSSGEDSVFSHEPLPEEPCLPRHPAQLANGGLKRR
Sequence of Serine/threonine-protein kinase Chk2 (Homo sapiens) (O96017 whole entry): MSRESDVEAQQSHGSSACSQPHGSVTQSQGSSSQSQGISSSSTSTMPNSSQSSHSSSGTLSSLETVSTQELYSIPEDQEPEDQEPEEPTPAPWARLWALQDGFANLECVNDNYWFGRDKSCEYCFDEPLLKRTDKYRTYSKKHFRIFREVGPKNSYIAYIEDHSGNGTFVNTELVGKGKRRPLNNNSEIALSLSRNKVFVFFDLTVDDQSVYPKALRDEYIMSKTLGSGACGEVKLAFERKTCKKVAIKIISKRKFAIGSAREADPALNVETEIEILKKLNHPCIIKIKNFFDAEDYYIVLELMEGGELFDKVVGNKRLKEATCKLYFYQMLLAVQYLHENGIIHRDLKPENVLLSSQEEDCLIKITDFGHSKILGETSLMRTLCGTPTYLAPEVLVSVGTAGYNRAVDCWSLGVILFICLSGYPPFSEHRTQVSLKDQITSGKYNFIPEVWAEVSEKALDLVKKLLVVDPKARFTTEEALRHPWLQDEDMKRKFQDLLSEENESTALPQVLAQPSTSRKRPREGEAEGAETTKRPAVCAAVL

inhibition [1] [%] | inhibition [2] [%] | inhibition [3] [%] | inhibition [4] [%] | inhibition [5] [%] | inhibition [6] [%] | inhibition [7] [%] | inhibition [8] [%] | inhibition [9] [%] | inhibition [10] [%] | inhibition [11] [%] | inhibition [12] [%] | inhibition [13] [%] | inhibition [14] [%] | inhibition [15] [%] | inhibition [16] [%] | inhibition [17] [%] | Compound
0 | 0 | 5 | 2 | 4 | 5 | 2 | 0 | 3 | 0 | 9 | 0 | 0 | 0 | 1 | 3 | 0 | O=C(NC1Cc2ccccc2C1)c1cccc(Nc2ccnc(N3CCN(c4ccccc4)CC3)n2)c1
3 | 6 | 13 | 0 | 0 | 22 | 20 | 13 | 2 | 0 | 9 | 0 | 0 | 0 | 5 | 21 | 0 | Cc1cccc(N(C)c2cc(Nc3cccc(C(=O)NCc4ccncc4)c3)ncn2)c1
57 | 0 | 60 | 82 | 0 | 75 | 28 | 86 | 14 | 34 | 9 | 0 | 0 | 50 | 0 | 37 | 0 | Cc1cccc(Nc2nccc(Nc3cccc(C(=O)N(C)CCc4ccccn4)c3)n2)c1
0 | 6 | 4 | 0 | 0 | 2 | 8 | 0 | 4 | 0 | 6 | 0 | 1 | 0 | 0 | 3 | 0 | Cc1cccc(Nc2nccc3c2CN(C(=O)c2cc(C)n(C)c2C)CC3)c1
0 | 6 | 10 | 0 | 0 | 23 | 4 | 0 | 5 | 0 | 14 | 0 | 3 | 0 | 3 | 2 | 0 | Cc1cccc(Oc2ccnc(N3CCN(CC(=O)Nc4cccc5c4CCCC5)CC3)n2)c1
0 | 0 | 12 | 0 | 0 | 7 | 4 | 0 | 5 | 8 | 12 | 0 | 0 | 0 | 2 | 0 | 0 | Cc1cccc(N(C)c2cc(Nc3cccc(C(=O)N4CCCC5CCCCC54)c3)ncn2)c1 (stereo not drawn)
0 | 0 | 9 | 16 | 0 | 18 | 8 | 0 | 14 | 3 | 15 | 0 | 0 | 5 | 6 | 44 | 0 | O=C(COc1ccccc1)N1CCN(c2nccc(Nc3ccc4ncsc4c3)n2)CC1
0 | 0 | 9 | 7 | 1 | 3 | 1 | 0 | 1 | 5 | 5 | 0 | 0 | 6 | 2 | 4 | 0 | Nc1nc(Nc2ccc3ncsc3c2)cc(N2CCC[C@H]2C(=O)N[C@@H](CO)c2ccccc2)n1
0 | 8 | 7 | 19 | 3 | 2 | 5 | 0 | 4 | 0 | 3 | 0 | 0 | 7 | 6 | 1 | 0 | CN(C)c1ccc(C(=O)N2CCN(c3ncnc4c3CN(Cc3ccccc3)CC4)CC2)c2ccccc12
0 | 0 | 5 | 5 | 0 | 3 | 7 | 0 | 4 | 0 | 11 | 0 | 0 | 10 | 0 | 3 | 0 | Cc1ccc(CN2CCN(c3nccc(C(C#N)c4ccccn4)n3)CC2)cc1 (stereo not drawn)
0 | 0 | 8 | 0 | 3 | 0 | 2 | 0 | 0 | 14 | 3 | 0 | 3 | 0 | 0 | 0 | 0 | Cc1cccc(N(C)c2cc(N3CCN(CC(=O)Nc4nc(-c5ccccc5)cs4)CC3)ncn2)c1
0 | 0 | 12 | 4 | 4 | 2 | 5 | 0 | 5 | 6 | 10 | 0 | 0 | 0 | 0 | 5 | 0 | O=C(C1CCN(c2nccc(Nc3ccccc3)n2)CC1)N1CC[C@@H](O)C1
0 | 0 | 8 | 0 | 1 | 8 | 0 | 0 | 0 | 1 | 8 | 0 | 0 | 1 | 3 | 4 | 0 | COC[C@@H]1CCCN1C(=O)[C@@H]1CCCN1c1nccc(Nc2ccccc2)n1
0 | 0 | 8 | 0 | 0 | 4 | 12 | 0 | 2 | 13 | 14 | 0 | 5 | 0 | 0 | 3 | 0 | COc1cccc(Nc2cc(N3CCC[C@H]3C(=O)NCCN3CCCCC3)nc(N)n2)c1
